Test results from ChEMBL document CHEMBL1122353, “DNA binding studies of 7-bulky-substituted actinomycin analogues” (J Med Chem, 1983).
*1 amine or outer side, *2 acyl side, *3 side chain or, on linkers, in order; H or OH if unused. Where a SMILES comes first, the peptide text is derived from it. Bridges are numbered along the chain shown (N, C = ends). Roman numbers before positions name the chains, in order. [ ]: non-standard residue; d: D form. Actinocin(9to1) = Cc1c2oc3c(C)ccc(C(=O)[*:1])c3nc-2c(C(=O)[*:2])c(N)c1=O; NMeV = CN[C@H](C(=O)O)C(C)C; Sar = CNCC(=O)O

Legend:
Nucleic Acid [1] = assay: Increase in thermal denaturation temperature of calf thymus DNA; format: functional; settings: Bos taurus
Nucleic Acid [2] = assay: Time constant of slowest dissociation step of drug from DNA complex; format: functional
In short: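 Purified calf thymus DNA–drug complexes were held in 0.01 M phosphate buffer (pH 7.0) at 20 °C, with a DNA (nucleotide):drug ratio of 20:1. 5% NaDodSO4 was added to sequester free drug. Absorbance decay was followed over time at a wavelength chosen for each drug (430–492 nm). τ was taken as the time constant of the slowest dissociation step.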

DNA (Bos taurus) = assay: Apparent binding constant for calf thymus DNA

Cc1c2oc3c(C)c(O)c(N)c(C(=O)N4OC(=O)[C@H](C(C)C)N(C)C(=O)CCNC(=O)[C@@H]5CCCN5C(=O)[C@H](C(C)C)NC(=O)[C@@H]4[C@@H](C)O)c3nc-2c(C(=O)N2OC(=O)[C@H](C(C)C)N(C)C(=O)CCNC(=O)[C@@H]3CCCN3C(=O)[C@H](C(C)C)NC(=O)[C@@H]2[C@@H](C)O)c/c1=N/Cc1ccc(Cl)c(Cl)c1
ΔTm (Nucleic Acid [1]): 7 °C | rel T (Nucleic Acid [2]): 60 | K app (DNA (Bos taurus)): 2.6e+07 M⁻¹

Cc1c2oc3c(C)ccc(C(=O)N[C@@H]4C(=O)N[C@H](C(C)C)C(=O)N5CCC[C@H]5C(=O)N(C)CC(=O)N(C)[C@@H](C(C)C)C(=O)O[C@@H]4C)c3nc-2c(C(=O)N[C@@H]2C(=O)N[C@H](C(C)C)C(=O)N3CCC[C@H]3C(=O)N(C)CC(=O)N(C)[C@@H](C(C)C)C(=O)O[C@@H]2C)c(N)c1=O (I: T[dV]P[Sar][NMeV] / II: T[dV]P[Sar][NMeV]; ester I:1-I:C, II:1-II:C; linker I:N-II:N via Actinocin(9to1))
ΔTm (Nucleic Acid [1]): 8 °C | rel T (Nucleic Acid [2]): 100

Cc1c2oc3c(C)c(O)c(N)c(C(=O)N4OC(=O)[C@H](C(C)C)N(C)C(=O)CCNC(=O)[C@@H]5CCCN5C(=O)[C@H](C(C)C)NC(=O)[C@@H]4[C@@H](C)O)c3nc-2c(C(=O)N2OC(=O)[C@H](C(C)C)N(C)C(=O)CCNC(=O)[C@@H]3CCCN3C(=O)[C@H](C(C)C)NC(=O)[C@@H]2[C@@H](C)O)c/c1=N/Cc1ccc[nH]1
ΔTm (Nucleic Acid [1]): 16 °C | rel T (Nucleic Acid [2]): 225 | K app (DNA (Bos taurus)): 9.2e+07 M⁻¹

Cc1c2oc3c(C)c(O)c(N)c(C(=O)N4OC(=O)[C@H](C(C)C)N(C)C(=O)CCNC(=O)[C@@H]5CCCN5C(=O)[C@H](C(C)C)NC(=O)[C@@H]4[C@@H](C)O)c3nc-2c(C(=O)N2OC(=O)[C@H](C(C)C)N(C)C(=O)CCNC(=O)[C@@H]3CCCN3C(=O)[C@H](C(C)C)NC(=O)[C@@H]2[C@@H](C)O)cc1=N
ΔTm (Nucleic Acid [1]): 8 °C | rel T (Nucleic Acid [2]): 125 | K app (DNA (Bos taurus)): 2.3e+07 M⁻¹
